In ChEMBL document CHEMBL1806434, “Acyclic nucleoside phosphonates with a branched 2-(2-phosphonoethoxy)ethyl chain: efficient synthesis and antiviral activity” (Bioorg Med Chem, 2011):
Calls of active or inactive are those of the source. The calls are words filed in the database; no cut-off is given here.

Experiments:
[1] = tested on: Human alphaherpesvirus 3; assay: Antiviral activity against Varicella-zoster virus strain OKA expressing thymidine kinase assessed as reduction of virus induced cytopathicity by cell based assay; type: functional; conditions: for EC50: Human alphaherpesvirus 3, strain Oka vaccine; for Activity: strain Oka vaccine
Procedure, shortened: (§1)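 Confluent cell monolayers infected with 100 CCID50 virus, or 20 PFU for plaque assays, then incubated with serial compound dilutions. Host cells listed for the non-HIV panel are HEL fibroblasts, Vero, HeLa, CRFK or MDCK. Cytopathicity is scored, or plaques counted for VZV, once infected untreated controls reach full CPE.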

[2] = tested on: Human alphaherpesvirus 3; assay: Antiviral activity against thymidine kinase-deficient Varicella-zoster virus 07/1 assessed as reduction of virus induced cytopathicity by cell based assay; type: functional, organism-based; conditions: for EC50: Human alphaherpesvirus 3, 07/1; procedure, shortened: as §1
[3] = tested on: Human alphaherpesvirus 1; assay: Antiviral activity against Herpes simplex virus 1 strain KOS assessed as reduction of virus induced cytopathicity by cell based assay; type: functional, organism-based; conditions: for EC50: Human alphaherpesvirus 1, KOS; procedure, shortened: as §1
[4] = tested on: Human alphaherpesvirus 2; assay: Antiviral activity against Herpes simplex virus 2 strain G assessed as reduction of virus induced cytopathicity by cell based assay; type: functional, organism-based; conditions: for EC50: Human alphaherpesvirus 2, strain G; procedure, shortened: as §1
[5] = tested on: Human alphaherpesvirus 1; assay: Antiviral activity against thymidine kinase-deficient acyclovir-resistant Herpes simplex virus 1 strain KOS assessed as reduction of virus induced cytopathicity by cell based assay; type: functional, organism-based; conditions: for EC50: Human alphaherpesvirus 1, KOS; procedure, shortened: as §1
[6] = tested on: Human betaherpesvirus 5; assay: Antiviral activity against Human cytomegalovirus Davis assessed as reduction of virus induced cytopathicity by cell based assay; type: functional, organism-based; conditions: for EC50: Human betaherpesvirus 5, Davis; procedure, shortened: as §1
[7] = tested on: Vaccinia virus; assay: Antiviral activity against Vaccinia virus Lederle assessed as reduction of virus induced cytopathicity by cell based assay; type: functional, organism-based; conditions: Orthopoxvirus vaccinia; procedure, shortened: as §1
[8] = Cytotoxicity against human HEL cells assessed as alteration of cell morphology after 3 days by microscopic analysis; type: cell-based
Procedure, shortened: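 MCC taken as the lowest compound concentration producing microscopically detectable alteration of HEL fibroblast morphology.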

[9] = tested on: HEL; assay: Cytotoxicity against human HEL cells after 3 days by coulter counter; type: cell-based; conditions: 72 h
Procedure, shortened: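 HEL cells seeded at 5 × 10^3 cells/well and allowed to proliferate for 24 h, then exposed to a range of compound concentrations for 3 days at 37 °C. Cells counted with a Coulter counter.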

[10] = tested on: Vesicular stomatitis virus; assay: Antiviral activity against Vesicular stomatitis virus assessed as reduction of virus induced cytopathicity by cell based assay; type: functional, organism-based; procedure, shortened: as §1
[11] = tested on: Coxsackievirus B4; assay: Antiviral activity against Coxsackievirus B4 assessed as reduction of virus induced cytopathicity by cell based assay; type: functional, organism-based
Procedure, shortened: (§2)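 Confluent cell monolayers in 96-well plates (HEL, Vero, HeLa, CRFK or MDCK; the cell type per virus is not specified) infected with 100 CCID50 virus or 20 PFU and incubated with serial compound dilutions. Cytopathicity scored once it was complete in untreated infected controls.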

[12] = tested on: Respiratory syncytial virus; assay: Antiviral activity against Respiratory syncytial virus Long assessed as reduction of virus induced cytopathicity by cell based assay; type: functional, organism-based; procedure, shortened: as §2
[13] = tested on: Human respirovirus 3; assay: Antiviral activity against Human parainfluenza virus 3 assessed as reduction of virus induced cytopathicity by cell based assay; type: functional, organism-based; procedure, shortened: as §2
[14] = tested on: Mammalian orthoreovirus 1; assay: Antiviral activity against Reovirus-1 assessed as reduction of virus induced cytopathicity by cell based assay; type: functional, organism-based; procedure, shortened: as §2
[15] = tested on: Sindbis virus; assay: Antiviral activity against Sindbis virus assessed as reduction of virus induced cytopathicity by cell based assay; type: functional, organism-based; procedure, shortened: as §2
[16] = tested on: Punta Toro virus; assay: Antiviral activity against Punta Toro virus assessed as reduction of virus induced cytopathicity by cell based assay; type: functional, organism-based; procedure, shortened: as §2
[17] = tested on: Human alphaherpesvirus 3; assay: Antiviral activity against Varicella-zoster virus YS expressing thymidine kinase assessed as reduction of virus induced cytopathicity by cell based assay; type: functional, organism-based; conditions: for EC50: Human alphaherpesvirus 3, YS
[18] = tested on: Human alphaherpesvirus 3; assay: Antiviral activity against thymidine kinase-deficient Varicella-zoster virus YS/R assessed as reduction of virus induced cytopathicity by cell based assay; type: functional, organism-based; conditions: for EC50: Human alphaherpesvirus 3, YS/R
[19] = tested on: Human betaherpesvirus 5; assay: Antiviral activity against Human cytomegalovirus strain AD169 assessed as reduction of virus induced cytopathicity by cell based assay; type: functional, organism-based; conditions: for EC50: Human betaherpesvirus 5, AD169; procedure, shortened: as §1
[20] = tested on: L1210; assay: Cytostatic activity against mouse L1210 cells; type: functional
[21] = tested on: FM3A; assay: Cytostatic activity against mouse FM3A cells; type: functional
[22] = tested on: CCRF-CEM; assay: Cytostatic activity against human CEM cells; type: cell-based

SMILES	EC50 [1]	EC50 [2]	EC50 [3]	EC50 [4]	EC50 [5]	EC50 [6]	EC50 [7]	MCC at 72 h [8]	CC50 [9]	Activity [10]	Activity [11]	Activity [12]	Activity [13]	Activity [14]	Activity [15]	Activity [16]	Activity [17]	Activity [1]	Activity [2]	Activity [18]	further results
Nc1nc2c(ncn2CCOC(CO)CP(=O)(O)O)c(=O)[nH]1 (stereo not given)	> 300 µM	> 300 µM	156 µM	156 µM	261 µM	165 µM	> 300 µM	> 300 µM	300 µM	inactive	inactive	inactive	inactive	inactive	inactive	inactive	–	–	–	–	–
Nc1nc(O)c2ncn(COC(CO)CO)c2n1 [GANCICLOVIR]	–	–	0.017 µM	0.023 µM	0.12 µM	–	> 100 µM	> 394 µM	543 µM	–	–	–	–	–	–	–	–	–	–	–	–
CCC(CP(=O)(O)O)OCCn1cnc2c(N)ncnc21 (stereo not given)	19 µM	22 µM	238 µM	286 µM	251 µM	243 µM	> 317 µM	> 317 µM	> 317 µM	inactive	inactive	inactive	inactive	inactive	inactive	inactive	–	–	–	–	EC50 [17]: 42 µM; EC50 [18]: 43 µM; EC50 [19]: 159 µM; CC50 [20]: > 660 µM; CC50 [21]: 432 µM; CC50 [22]: > 660 µM
CC(CP(=O)(O)O)OCCn1cnc2c(N)nc(N)nc21 (stereo not given)	–	–	–	–	–	–	–	–	–	inactive	inactive	inactive	inactive	inactive	inactive	inactive	inactive	inactive	inactive	inactive	Activity [3]: inactive; Activity [4]: inactive; Activity [5]: inactive; Activity [19]: inactive; Activity [6]: inactive; Activity [7]: inactive
O=c1[nH]cnc2c1ncn2CCOC(CO)CP(=O)(O)O (stereo not given)	88 µM	197 µM	208 µM	315 µM	> 315 µM	> 315 µM	> 315 µM	> 315 µM	> 315 µM	inactive	inactive	inactive	inactive	inactive	inactive	inactive	–	–	–	–	–
O=c1ccn(CCOC(CO)CP(=O)(O)O)c(=O)[nH]1 (stereo not given)	–	–	–	–	–	–	–	–	–	inactive	inactive	inactive	inactive	inactive	inactive	inactive	inactive	inactive	inactive	inactive	Activity [3]: inactive; Activity [4]: inactive; Activity [5]: inactive; Activity [19]: inactive; Activity [6]: inactive; Activity [7]: inactive
CC(CP(=O)(O)O)OCCn1ccc(N)nc1=O (stereo not given)	130 µM	168 µM	> 361 µM	> 361 µM	> 361 µM	> 361 µM	> 361 µM	> 361 µM	307 µM	inactive	inactive	inactive	inactive	inactive	inactive	inactive	–	–	–	–	–
Cc1cn(CCOC(CO)CP(=O)(O)O)c(=O)[nH]c1=O (stereo not given)	–	–	–	–	–	–	–	–	–	inactive	inactive	inactive	inactive	inactive	inactive	inactive	inactive	inactive	inactive	inactive	Activity [3]: inactive; Activity [4]: inactive; Activity [5]: inactive; Activity [19]: inactive; Activity [6]: inactive; Activity [7]: inactive
Nc1ncnc2c1ncn2CCOC(CO)CP(=O)(O)O (stereo not given)	–	–	–	–	–	–	–	–	–	inactive	inactive	inactive	inactive	inactive	inactive	inactive	inactive	inactive	inactive	inactive	Activity [3]: inactive; Activity [4]: inactive; Activity [5]: inactive; Activity [19]: inactive; Activity [6]: inactive; Activity [7]: inactive
CC(CP(=O)(O)O)OCCn1ccc(=O)[nH]c1=O (stereo not given)	6.3 µM	13 µM	43 µM	34 µM	97 µM	34 µM	> 360 µM	> 360 µM	291 µM	inactive	inactive	inactive	inactive	inactive	inactive	inactive	–	–	–	–	EC50 [17]: 9.9 µM; EC50 [18]: 12 µM; EC50 [19]: 36 µM
O=c1[nH]cnc2c1ncn2CCOC(COCc1ccccc1)CP(=O)(O)O (stereo not given)	–	–	–	–	–	–	–	–	–	inactive	inactive	inactive	inactive	inactive	inactive	inactive	inactive	inactive	inactive	inactive	Activity [3]: inactive; Activity [4]: inactive; Activity [5]: inactive; Activity [19]: inactive; Activity [6]: inactive; Activity [7]: inactive
Nc1nc2c(ncn2CCOC(COCc2ccccc2)CP(=O)(O)O)c(=O)[nH]1 (stereo not given)	109 µM	94 µM	> 240 µM	> 240 µM	> 240 µM	> 240 µM	> 240 µM	> 240 µM	> 240 µM	inactive	inactive	inactive	inactive	inactive	inactive	inactive	–	–	–	–	–
Nc1ncnc2c1ncn2CCOC(COCc1ccccc1)CP(=O)(O)O (stereo not given)	–	–	–	–	–	–	–	–	–	inactive	inactive	inactive	inactive	inactive	inactive	inactive	inactive	inactive	inactive	inactive	Activity [3]: inactive; Activity [4]: inactive; Activity [5]: inactive; Activity [19]: inactive; Activity [6]: inactive; Activity [7]: inactive
Nc1nc2c(ncn2COCCO)c(=O)[nH]1 [ACYCLOVIR]	–	–	0.3 µM	–	7.3 µM	–	> 250 µM	> 444 µM	1340 µM	–	–	–	–	–	–	–	–	–	–	–	–
Cc1cn(CCOC(C)CP(=O)(O)O)c(=O)[nH]c1=O (stereo not given)	47 µM	48 µM	171 µM	154 µM	> 342 µM	248 µM	> 342 µM	> 342 µM	> 342 µM	inactive	inactive	inactive	inactive	inactive	inactive	inactive	–	–	–	–	EC50 [19]: 188 µM
